# Assay outcomes: PubChem, Broad Institute
# Hits are enriched below; roughly 2.1% of the tested compounds scored in any of these assays.
# PAX8 inh HTS = lowers PAX8-driven luciferase in RMG-I cells | AID 652154 | inhibition, % at 12.6 µM | actives 1.2% (n = 360,000) | RMG-I TPO-luciferase reporter, SteadyGlo, 24 h;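 active means mean replicate inhibition at least 60% with every replicate also reaching 60%; inconclusive means only one of the two criteria is met; inactive means mean below 60% and not all replicates reaching 60%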;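 further: luciferase light reporting Pax8 driven TPO promoter activity; plate controls were median of neutral control wells for no effect and mitoxantrone controls for full effect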
# LMP1 NFkB inh = inhibitors of Epstein-Barr LMP1-induced NF-kappaB reporter | LMP1-induced NF-kappaB luciferase reporter cells, luminescence | inhibition, % at 12.5 µM | actives 0.69% (n = 350,000); in the data active means inhibition above about 41%; inconclusive means no clear call, values can overlap the other calls;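 further: 0% = neutral control wells and 100% = reference inhibitor control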
# FN deposit inh = fibronectin deposition inhibition | AID 743247 | inhibition, % at 12.6 µM | actives 0.086% (n = 350,000) | AH1F fibroblasts, Alexa488-fibronectin deposition fluorescence, overnight;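 active means mean inhibition across replicates of 30% or more, regardless of how many single replicates reach that level; inconclusive means mean under 30% yet at least half of replicates reach 30%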;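 further: positive control wells lacked labelled fibronectin entirely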
#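 Material: AH1F fibroblast monolayer depositing Alexa488-labelled fibronectin into matrix | Input: 10000 AH1F cells/well | Medium: DMEM plus 2% serum, read in PBS | Reagent: Alexa488-fibronectin, 24 nM final in well | Compound dosing: One dose per compound, pinned | Schedule: 1 h adhesion, overnight exposure | Measured by: Fluorescence at 485 nm excitation, 525 nm emission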
# Shn3 3UTR inh = Schnurri-3 reporter inhibition in Clone20 osteoblasts; actives 0.52% (n = 360,000); AID 588674; inhibition, % at 12.5 µM; Clone20 osteoblast Shn3 3'UTR firefly luciferase, 24 h;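 active means mean inhibition of at least 75% with every replicate also reaching 75%; inconclusive means mean inhibition at least 75% but some replicate below; inactive means mean inhibition below 75%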;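 further: 0% = median of neutral control wells and 100% = pilot-screen positive control compound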
# aSyn 5UTR inh = MLPCN primary screen, SNCA 5' untranslated region; alpha-synuclein 5'UTR reporter, inhibitor activity; inhibition, % (tested at 7.5 µM); actives 0.82% (n = 300,000); in the data active means inhibition above about 60%; inconclusive means no clear call, values can overlap the other calls;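 further: H4 neuroglioblastoma cells stably carrying SNCA 5'UTR luciferase fusion; 0% = DMSO wells and 100% = positive control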
# EWS-Fli block = EWS/Fli transcriptional activity inhibition | A673 NR0B1-luciferase reporter, viability-normalised | inhibition, % at 12.6 µM | actives 0.67% (n = 350,000) | AID 651661;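 active means mean inhibition of at least 50% after viability correction, with every replicate also passing that limit; inconclusive means mean reaches 50% but only one of two replicates passes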;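 further: firefly luciferase signal divided by Alamar Blue viability fluorescence both relative to DMSO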
# * hit, by the source's call; u = inconclusive; x = not tested or not shown; ! = a repeat was not active.
SMILES,PAX8 inh HTS,LMP1 NFkB inh,FN deposit inh,Shn3 3UTR inh,aSyn 5UTR inh,EWS-Fli block
COc1ccc2c3c(n(C)c2c1)[C@@H](CO)N(CC1CCCC1)CC31CCN(C(=O)Nc2ccccc2)CC1,x,x,x,x,x,17
CC(=O)c1ccc(N=Nc2ccc(N(C)C)cc2)cc1,-157,18,-5,22,57,26
O=C(C[C@H]1CC[C@@H]2[C@H](COC[C@@H](O)CN2Cc2nccs2)O1)NCc1ccc(Oc2ccccc2)cc1,x,x,3,x,x,x
O=[N+]([O-])c1ccc(-c2ccc(/C=N/Nc3nc(N4CCCC4)nc(N4CCCC4)n3)o2)cc1,-2,-111,-5,33,-13,40
CCN1CCN(Cc2ccc(NC(=O)c3ccc(C)c(NC(=O)c4nccn4C)c3)cc2C(F)(F)F)CC1,7,47*,1,16,53,5
CCN(C)C[C@@H]1Oc2cc(C#CCC3CCCC3)ccc2S(=O)(=O)N([C@@H](C)CO)C[C@H]1C,18,x,x,x,x,9
O=C(Nc1ccc2c(c1)OCO2)c1ccccn1,-187,-5,1,-40,x,-46
COC(=O)C12OCC34C(CC5C(C)=C(O)C(=O)CC5(C)C3C(O)C1O)OC(=O)C(OC(=O)C=C(C)C)C24 (stereo unspecified),99*,85*,10,99*,x,44
CCCC(=O)Nc1ccc2c(c1)C(=O)N(C)[C@@H]1CC[C@H](CC(=O)NCCCN(C)C)O[C@@H]1CO2,-5,x,-7,x,x,2
COc1ccc(-c2cc3ccc(OC)cc3cn2)cc1,18,22,-13,-11,x,58*
Cc1ccc(C)c(C(=O)NCCN(C)C)c1,x,2,-12,-8,-5,x
O=C(N/N=C/c1c(O)ccc2ccccc12)Nc1ccccc1,-33,x,11,x,2,4
Clc1ccc2[nH]c(-c3ccccc3)cc2c1,x,-32,x,-35,x,x
C/C=C/c1ccc([C@H]2[C@@H](CO)N(CC3CCCCC3)[C@@H]2CNC(C)C)cc1,x,x,1,x,x,-4
COCCCOc1ccnc(CS(=O)c2nc3ccccc3[nH]2)c1C (stereo unspecified),-44,-20,-17,-51,-111,-50
COc1ccc(-n2c(C)c(C(C)=O)c3cc(OC(C)=O)ccc32)cc1,6,60*,0,18,30,3
CN(C)c1ncnc2c1nnn2C1OC(CO)C(O)C1O (stereo unspecified),91*,-64,-1,-31,x,26
COc1ccccc1C(=O)N/C(=C\c1ccc(Br)cc1)C(=O)NCC(=O)O,-10,-4,-2,0,-5,0
COC(=O)C[C@@H]1CC[C@H]2[C@H](COc3ccc(NC(=O)NC(C)C)cc3C(=O)N2C)O1,5,x,-4,x,x,9
CSc1ccc(/C=N/Nc2cccc(C(=O)O)c2)cc1,x,56*,x,75,x,x
CCOC(=O)c1cc(-c2ccccc2)n(CC(=O)Nc2cccc(OC)c2)c1C,4,53*,2,16,0,10
CC(=O)c1ccc(-c2nc3c4ccccc4ccn3c2C(C)=O)o1,x,77*,x,-7,12,x
CCNC(=O)C[C@@H]1CC[C@H]2[C@H](COc3ccc(NC(=O)Nc4ccccc4OC)cc3C(=O)N2C)O1,3,x,-4,x,x,-12
CCON1C(=O)C2(CCCCC2)C(=O)C12C=CCCC2 (stereo unspecified),-2,85*,-2,-15,x,0
O=C(N/N=C/c1ccc([N+](=O)[O-])s1)c1cccc(Br)c1,x,32,x,29,67*,x
SMILES,PAX8 inh HTS,LMP1 NFkB inh,FN deposit inh,Shn3 3UTR inh,aSyn 5UTR inh,EWS-Fli block
CN1C(=O)c2cc(NC(=O)c3ccc4c(c3)OCO4)ccc2OC[C@H]2O[C@H](CC(=O)O)CC[C@H]21,-6,x,3,x,x,-13
Cc1cccc(-c2ccc(C3[C@@H]4CN(C(=O)Nc5ccc(F)cc5)C[C@H]3N4)cc2)c1 (stereo partly specified),95*!,x,-3,x,x,-6
C[C@@H]1CN([C@@H](C)CO)C(=O)c2cc(NC(=O)Nc3ccc(F)cc3)ccc2O[C@@H](C)CCCCO[C@@H]1CN(C)S(=O)(=O)c1cccs1,-29,x,x,x,x,-14
CSc1nnc(C)c(=O)n1COC(=O)c1cc(Cl)ccc1[N+](=O)[O-],1,-1,-9,x,-19,3
CSc1nc(N)nc2c1ncn2CC(=O)NCc1ccc2c(c1)OCO2,-7,26,x,42,x,6
Cc1ccc(S(=O)(=O)N(C)C[C@@H]2OCCCC[C@H](C)Oc3ccc(NS(=O)(=O)c4ccc(F)cc4)cc3C(=O)N([C@H](C)CO)C[C@@H]2C)cc1,70*,x,-7,x,x,-2
Cc1ccc(OCCOC(=O)c2cc(S(=O)(=O)N3CCCCC3)ccc2N2CCOCC2)cc1,-5,6,x,78,x,22
CC(Oc1ccccc1)C(=O)NNC(=O)c1ccccn1 (stereo unspecified),75*,10,0,16,45,13
COc1ccccc1CNc1nc(NCc2cccs2)nc2ccsc12,22,x,-2,42,x,7
CC(/C=N/NC(=O)c1cc(-c2ccccc2)nc2ccccc12)=C\c1ccco1,41,0,5,18,-6,x
O=C(NC(Nc1ncc(S(=O)(=O)c2ccc([N+](=O)[O-])cc2)s1)(C(F)(F)F)C(F)(F)F)c1ccc(Cl)cc1,76*,24,9,23,73*,x
CC(NC(=O)CN(c1cccc(C(F)(F)F)c1)S(=O)(=O)c1ccc(Cl)c([N+](=O)[O-])c1)c1ccccc1 (stereo unspecified),61*,8,0,5,3,60*
Cc1ccc(/C=N/NC(=O)c2cc(-c3ccccc3)nc3ccccc23)o1,9,54*,-2,0,-57,11
CC(=O)OCCNc1cc(Sc2nc3ccccc3[nH]2)c2nonc2c1[N+](=O)[O-],-7,14,3,98*,-23,x
COc1ccccc1C(=O)Nc1ccc2c(c1)C(=O)N(C)[C@@H]1CC[C@@H](CC(=O)NCCc3ccncc3)O[C@H]1CO2,1,x,-15,x,x,-3
C[C@H](CO)N1C[C@H](C)[C@@H](CN(C)C(=O)Nc2ccc(F)cc2)OCCCC[C@H](C)Oc2ccc(NC(=O)Nc3ccc(C(F)(F)F)cc3)cc2C1=O,39,x,x,x,x,4
CCN1/C(=C/C=C/c2oc3ccc4ccccc4c3[n+]2CC)Oc2ccc3ccccc3c21,x,x,x,x,92*,x
CCOc1ccc(N2C(=O)CC(Sc3nnnn3-c3ccccc3)C2=O)cc1 (stereo unspecified),13,8,19,92*,22,-4
O=C(NCc1ccccc1)C(=O)Nc1cccc(C(=O)O)c1,59,67*,-3,30,74*,57*
CC1=NNC(=O)/C1=C\c1cn(-c2ccccc2)nc1-c1ccc(Cl)cc1,x,-79,x,24,98*,50
C[C@@H]1CCCCO[C@@H](CN(C)Cc2ccc(C(=O)Nc3ccccc3N)cc2)[C@@H](C)CN([C@H](C)CO)C(=O)c2cc(NS(=O)(=O)c3cn(C)cn3)ccc2O1,-8,x,x,x,x,5
CO[C@@H]1CN(C)C(=O)c2cc(NC(=O)NC(C)C)ccc2OC[C@H](C)N(C(=O)C2CCC2)C[C@@H]1C,2,x,x,x,x,-11
